In ChEMBL document CHEMBL2021791, “Synthesis, structure-activity relationships and biological evaluation of caudatin derivatives as novel anti-hepatitis B virus agents” (Bioorg Med Chem, 2012):
pIC50: −log10 of the molar value.

Experiments:
[1] = system: Hepatitis B virus; test: Antiviral activity against Hepatitis B virus infected in human HepG2(2.2.15) cells assessed as suppression of HbeAg secretion by ELISA; assay type: functional, organism-based
[2] = system: Hepatitis B virus; test: Antiviral activity against Hepatitis B virus infected in human HepG2(2.2.15) cells assessed as suppression of HBsAg secretion by ELISA; assay type: functional, organism-based
[3] = system: Hepatitis B virus; test: Antiviral activity against Hepatitis B virus infected in human HepG2(2.2.15) cells assessed as inhibition of viral DNA replication by RT-PCR analysis; assay type: functional, organism-based
[4] = system: Hepatitis B virus; test: Selectivity ratio of CC50 for human HepG2(2.2.15) cells to IC50 for Hepatitis B virus infected in human HepG2.2.15 cells assessed as suppression of HBsAg secretion; assay type: cell-based; settings: read-out: Ratio CC50/IC50
Procedure, shortened: (§1)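 The selectivity index was calculated as CC50/IC50. CC50 is MTT cytotoxicity in HepG2 2.2.15 cells. No index was given where a value could not be obtained.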

[5] = Cytotoxicity against human HepG2(2.2.15) cells by MTT assay; assay type: cell-based
Procedure, shortened: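 HepG2 2.2.15 cells were exposed to compounds and viability was read by a modified MTT method. CC50 is the concentration giving 50% cytotoxicity. Values are means of at least two experiments.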

[6] = system: Hepatitis B virus; test: Selectivity ratio of CC50 for human HepG2(2.2.15) cells to IC50 for Hepatitis B virus infected in human HepG2(2.2.15) cells assessed as suppression of HBeAg secretion; assay type: cell-based; settings: read-out: Ratio CC50/IC50; procedure, shortened: as §1
[7] = system: Hepatitis B virus; test: Selectivity ratio of CC50 for human HepG2(2.2.15) cells to IC50 for Hepatitis B virus infected in human HepG2(2.2.15) cells assessed as inhibition of viral replication; assay type: cell-based; settings: read-out: Ratio CC50/IC50; procedure, shortened: as §1

| Compound | pIC50 [1] | pIC50 [2] | pIC50 [3] | selectivity ratio [4] | CC50 ([5]; HepG2(2.2.15) cells) | selectivity ratio [6] | selectivity ratio [7] | CC50 ([5]; hepg2 2.2.15) |
| --- | --- | --- | --- | --- | --- | --- | --- | --- |
| CC(=O)[C@]1(O)CC[C@@]2(O)[C@]1(C)[C@H](OC(=O)/C=C(\C)C(C)C)C[C@@H]1[C@@]3(C)CC[C@H](OC(=O)COc4ccccc4)CC3=CC[C@]12O | 4.02 | 4.12 | 4.39 | 4.2 | 319 µM | 3.3 | 7.8 | – |
| CC(=O)[C@]1(O)CC[C@@]2(O)[C@]1(C)[C@H](OC(=O)/C=C(\C)C(C)C)C[C@@H]1[C@@]3(C)CC[C@H](OC(=O)c4cccnc4)CC3=CC[C@]12OC(=O)c1cccnc1 | 3.69 | 3.70 | 4.01 | 1.8 | 350 µM | 1.7 | 3.6 | – |
| CC(=O)[C@]1(O)CC[C@@]2(O)[C@]1(C)[C@H](OC(=O)/C=C(\C)C(C)C)C[C@@H]1[C@@]3(C)CC[C@H](O)CC3=CC[C@]12O [CAUDATIN] | < 3.74 | 3.85 | 4.39 | 1.7 | – | < 1.3 | 6 | 245 µM |
| CC(=O)[C@]1(O)CC[C@@]2(O)[C@]1(C)[C@H](OC(=O)/C=C(\C)C(C)C)C[C@@H]1[C@@]3(C)CC[C@H](OC(=O)c4cc5ccccc5[nH]4)CC3=CC[C@]12O | 4.47 | 4.66 | 5.44 | 1.7 | 36.7 µM | 1.1 | 10.1 | – |
| CC(=O)[C@]1(OC(=O)c2cccnc2)CC[C@@]2(O)[C@]1(C)[C@H](OC(=O)/C=C(\C)C(C)C)C[C@@H]1[C@@]3(C)CC[C@H](OC(=O)c4cccnc4)CC3=CC[C@]12O | 3.87 | 4.05 | 4.61 | > 6.7 | 602 µM | > 2.4 | > 24.4 | – |
| CC(=O)[C@]1(O)CC[C@@]2(O)[C@]1(C)[C@H](OC(=O)/C=C(\C)C(C)C)C[C@@H]1[C@@]3(C)CC[C@H](OC(=O)/C=C/n4ccnc4)CC3=CC[C@]12O | 4.88 | 4.73 | 5.13 | > 78 | > 1460 µM | > 111 | > 195 | – |
| CC(=O)[C@]1(OC(=O)/C=C/c2ccc3c(c2)OCO3)CC[C@@]2(O)[C@]1(C)[C@H](OC(=O)/C=C(\C)C(C)C)C[C@@H]1[C@@]3(C)CC[C@H](OC(=O)/C=C/c4ccc5c(c4)OCO5)CC3=CC[C@]12O | 3.39 | 3.24 | < 3.70 | > 1.8 | > 1020 µM | > 2.5 | – | – |
| C[C@H](Cn1cnc2c(N)ncnc21)OCP(=O)(O)O [TENOFOVIR ANHYDROUS] | 2.91 | 2.84 | 6.11 | > 1.3 | > 1820 µM | > 1.5 | > 2360 | – |
| CC(=O)[C@]1(O)CC[C@@]2(O)[C@]1(C)[C@H](OC(=O)/C=C(\C)C(C)C)C[C@@H]1[C@@]3(C)CC[C@H](OC(=O)C(C#N)=C(C)C)CC3=CC[C@]12O | 3.66 | 3.87 | 4.51 | 3.3 | 452 µM | 2 | 14.8 | – |
